Data from PMC9066187 (RSC Advances, 2019).
Like-named read-outs stand apart in the source and are kept apart here.

How the values were obtained:
HT-29 cells [1] = test: cells; conditions: Homo sapiens, HT-29, 72 h; for viability at 10 µM: read-out: viability drop compared to control cells
[2] = test system: mixture of tyrosine kinases extracted from HT-29 cell line; type: biochemical, human; conditions: 10 μM
purified Src kinase = purified Src kinase (Homo sapiens, UniProt P12931); test: biochemical; conditions: for inhibition at 10 µM: read-out: Src kinase inhibition
HCT-116 cells [3] = test: Annexin V-FITC/PI apoptosis/necrosis assessment, HCT-116; type: cell-based, human; conditions: 10 μM, 48 h, versus control
Method in brief: (§1)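 Human colorectal cancer cells were exposed to 10 μM test compound for 48 h, then stained with annexin V-FITC/PI and analysed by flow cytometry to separate apoptotic from necrotic cells. Each population is expressed as a percentage of total events and compared with untreated control. Values are mean ± SD, n = 3.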

HT-29 cells [4] = test: Annexin V-FITC/PI apoptosis/necrosis assessment, HT-29; type: cell-based, human; conditions: 10 μM, 48 h, versus control
Method in brief: as §1

HCT-116 cells [5] = test: Cyto-ID autophagy assessment, HCT-116; type: cell-based, human; conditions: 10 μM, 48 h
HCT-116 cells [6] = test: cells; conditions: Homo sapiens, HCT-116, 72 h; for IC50: 72 h; for viability at 10 µM: read-out: viability drop compared to control cells
[7] = test system: LS-174T colorectal cancer cells; test: cells; conditions: Homo sapiens, LS174T, 72 h, read-out: viability drop compared to control cells
HT-29 cells [8] = test: Cyto-ID autophagy assessment, HT-29; type: cell-based, human; conditions: for inhibition at 10 µM: Homo sapiens, HT-29, 48 h, read-out: inhibition of autophagy
HCT-116 cells [9] = conditions: 72 h; for viability drop compared to control cells: 100 μM
HT-29 cells [10] = conditions: 72 h; for viability drop compared to control cells: 100 μM
HT-29 cells [11] = test: Cell cycle distribution by DNA cytometry, HT-29; type: cell-based, human; conditions: 10 μM, 48 h; for cell population in G2/M-phase: control 19.3 ± 1.6%; for cells in S-phase: control 27.3 ± 0.6%; for cell population in G0/G1-phase: control 53.4 ± 2.7%
[12] = test system: LS-174T colorectal cancer cells; conditions: 100 μM; 72 h
HCT-116 cells [13] = test: Cell cycle distribution by DNA cytometry, HCT-116; type: cell-based, human; conditions: 10 μM, 48 h

Sequence of purified Src kinase (P12931 whole entry, looked up): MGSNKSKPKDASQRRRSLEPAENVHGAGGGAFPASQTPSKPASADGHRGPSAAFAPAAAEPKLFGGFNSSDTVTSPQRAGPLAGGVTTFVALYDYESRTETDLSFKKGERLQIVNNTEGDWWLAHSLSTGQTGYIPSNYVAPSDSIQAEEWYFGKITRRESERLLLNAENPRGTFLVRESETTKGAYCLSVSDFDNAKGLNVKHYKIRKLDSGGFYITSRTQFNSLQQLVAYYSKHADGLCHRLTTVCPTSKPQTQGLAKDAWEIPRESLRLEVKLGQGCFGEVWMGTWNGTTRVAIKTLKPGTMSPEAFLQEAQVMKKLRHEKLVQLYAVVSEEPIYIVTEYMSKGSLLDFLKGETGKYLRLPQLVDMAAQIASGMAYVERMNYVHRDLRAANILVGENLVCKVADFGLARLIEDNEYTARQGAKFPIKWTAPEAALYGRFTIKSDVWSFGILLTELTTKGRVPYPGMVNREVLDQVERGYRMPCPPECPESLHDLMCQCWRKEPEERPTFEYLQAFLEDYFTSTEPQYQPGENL

## COc1cc(C)cc(-c2nc(Nc3cc(C(F)(F)F)cc(C(F)(F)F)c3)ncc2-c2ccnc(-c3cccc(C(C)=O)c3)c2)c1 [Compound 8c]
HT-29 cells [1]
  viability at 10 µM: 35 to 45%

## Cc1cc(O)cc(-c2nc(Nc3cc(C(F)(F)F)cc(C(F)(F)F)c3)ncc2-c2ccnc(-c3ccc(C#N)cc3)c2)c1 [Compound 10f]
[2]
  multi-kinase inhibitory effect: 23.9 ± 7.4%
Purified Src kinase
  Src kinase inhibitory activity in words (dose-response): completely inactive
HCT-116 cells [3]
  increase of apoptotic cell population: 15.2 folds
  increase of necrotic cell population: 3.7 folds
HT-29 cells [4]
  increase of apoptotic cell population: 1.7 folds
HCT-116 cells [5]
  autophagic signal higher than control cells: 99%
HCT-116 cells [6]
  IC50: 9.2 ± 0.8 µM
  viability at 10 µM: 30 to 45%
HT-29 cells [1]
  IC50: 7.2 ± 1.1 µM

## Cc1cc(O)cc(-c2nc(Nc3cc(C(F)(F)F)cc(C(F)(F)F)c3)ncc2-c2ccnc(-c3ccc(Oc4ccccc4)cc3)c2)c1 [Compound 10j]
[2]
  multi-kinase inhibitory effect: 30.2 ± 0.4%
HCT-116 cells [6]
  viability at 10 µM: 30 to 45%
HT-29 cells [1]
  viability at 10 µM: 35 to 45%
[7]
  viability at 10 µM: > 50%
  viability at 100 µM: > 50%

## CCN(CC)CCCC(C)Nc1ccnc2cc(Cl)ccc12 (stereo not drawn) [chloroquine, reference compound]
HCT-116 cells [5]
  autophagic signal higher than control cells: 65%
HT-29 cells [8]; HT-29, 10 μM, 48 h, Cyto-ID
  effect on autophagy in words: induced autophagy

## COc1cc(C)cc(-c2nc(Nc3cc(C(F)(F)F)cc(C(F)(F)F)c3)ncc2-c2ccnc(-c3ccc(N(C)C)cc3)c2)c1 [Compound 8g]
[2]
  multi-kinase inhibitory effect: 33.1 ± 0.4%
Purified Src kinase
  inhibition at 10 µM: 28.5 ± 1.2%
HCT-116 cells [6]
  viability at 10 µM: 30 to 45%
HT-29 cells [1]
  viability at 10 µM: > 50%
[7]
  viability at 100 µM: > 50%

## Cc1cc(O)cc(-c2nc(Nc3cc(C(F)(F)F)cc(C(F)(F)F)c3)ncc2-c2ccnc(-c3ccc(N(C)C)cc3)c2)c1 [Compound 10g]
[2]
  multi-kinase inhibitory effect: 39 ± 0.4%
Purified Src kinase
  EC50: 3.7 ± 0.7 µM
  inhibition at 10 µM: 51.3 ± 9.8%
HCT-116 cells [9]
  R (resistance fraction): 41.6 ± 3.2%
HT-29 cells [10]
  R (resistance fraction): 12.9 ± 3.9%
HCT-116 cells [6]
  IC50: 9.4 ± 0.9 µM
  viability at 10 µM: 30 to 45%
HT-29 cells [1]
  IC50: 24.2 ± 2.1 µM
[7]
  viability at 100 µM: > 50%

## COc1cc(C)cc(-c2nc(Nc3cc(C(F)(F)F)cc(C(F)(F)F)c3)ncc2-c2ccnc(-c3ccc(C#N)cc3)c2)c1 [Compound 8f]
HCT-116 cells [6]
  viability at 10 µM: > 50%
HT-29 cells [1]
  viability at 10 µM: > 50%
[7]
  viability at 10 µM: > 50%
  viability at 100 µM: > 50%

## CC(=O)c1cccc(-c2cc(-c3cnc(Nc4cc(C(F)(F)F)cc(C(F)(F)F)c4)nc3-c3cc(C)cc(O)c3)ccn2)c1 [Compound 10c]
HCT-116 cells [6]
  viability at 10 µM: 30 to 45%
HT-29 cells [1]
  viability at 10 µM: 35 to 45%
[7]
  viability at 10 µM: > 50%
  viability at 100 µM: > 50%

## CC(=O)c1ccc(-c2cc(-c3cnc(Nc4cc(C(F)(F)F)cc(C(F)(F)F)c4)nc3-c3cc(C)cc(O)c3)ccn2)cc1 [Compound 10d]
HT-29 cells [1]
  viability at 10 µM: 35 to 45%
[7]
  viability at 10 µM: > 50%
  viability at 100 µM: > 50%

## Cc1cc(O)cc(-c2nc(Nc3cc(C(F)(F)F)cc(C(F)(F)F)c3)ncc2-c2ccnc(-c3cccnc3)c2)c1 [Compound 10b]
Purified Src kinase
  Src kinase inhibitory activity in words (dose-response): completely inactive
HT-29 cells [11]
  cell population in G2/M-phase: 25.1 ± 0.6%
  cells in S-phase: 23.0 ± 0.5%
HCT-116 cells [3]
  increase of apoptotic cell population: 4.7 folds
  increase of necrotic cell population: 2.4 folds
HT-29 cells [4]
  increase of apoptotic cell population: 2.3 folds
HCT-116 cells [5]
  autophagic signal higher than control cells: 30%
HCT-116 cells [9]
  IC50: 25.9 ± 1.3 µM
  R (resistance fraction): <1%
HCT-116 cells [6]
  IC50: > 25 µM
  viability at 10 µM: 30 to 45%
HT-29 cells [1]
  IC50: 6.4 ± 0.5 µM
  viability at 10 µM: > 50%

## Cc1cc(O)cc(-c2nc(Nc3cc(C(F)(F)F)cc(C(F)(F)F)c3)ncc2-c2ccnc(-c3ccccc3)c2)c1 [Compound 10a]
[2]
  multi-kinase inhibitory effect: 24.7 ± 4.6%
Purified Src kinase
  Src kinase inhibitory activity in words (dose-response): completely inactive
HT-29 cells [11]
  cell population in G2/M-phase: 24.8 ± 0.4%
  cells in S-phase: 29.8 ± 0.6%
  cell population in G0/G1-phase: 45.4 ± 0.6%
HCT-116 cells [3]
  increase of apoptotic cell population: 7.5 folds
  increase of necrotic cell population: 4.0 folds
HT-29 cells [8]
  inhibition at 10 µM: 24%
HCT-116 cells [6]
  IC50: 10.3 ± 0.6 µM
  viability at 10 µM: 30 to 45%
HT-29 cells [1]
  IC50: 9.9 ± 0.3 µM
  viability at 10 µM: > 50%

## Cc1cc(O)cc(-c2nc(Nc3cc(C(F)(F)F)cc(C(F)(F)F)c3)ncc2-c2ccnc(-c3ccc(N(c4ccccc4)c4ccccc4)cc3)c2)c1 [Compound 10h]
HCT-116 cells [9]
  viability drop compared to control cells: failed to show any considerable antiproliferative/cytotoxic effects
HT-29 cells [10]
  viability drop compared to control cells: failed to show any considerable antiproliferative/cytotoxic effects
[12]
  viability drop compared to control cells: failed to show any considerable antiproliferative/cytotoxic effects

## COc1cc(C)cc(-c2nc(Nc3cc(C(F)(F)F)cc(C(F)(F)F)c3)ncc2-c2ccnc(-c3cccnc3)c2)c1 [Compound 8b]
[2]
  multi-kinase inhibitory effect: 26.6 ± 2.4%
Purified Src kinase
  EC50: 1.3 ± 0.3 µM
  Src kinase selectivity index: 2.9
  inhibition at 10 µM: 77.8 ± 1.3%
HCT-116 cells [13]; control 36.4 ± 4.1%
  cells in S-phase: 22.8 ± 2.3%
HCT-116 cells [13]; control 39.5 ± 4.6%
  cells in G0/G1-phase: 50.2 ± 1.0%
HT-29 cells [11]
  cells in S-phase: 21.0 ± 0.9%
  cell population in G0/G1-phase: 58.8 ± 1.8%
HCT-116 cells [3]
  increase of apoptotic cell population: 3.8 folds
  increase of necrotic cell population: 2.9 folds
HT-29 cells [4]
  increase of apoptotic cell population: 2.5 folds
HCT-116 cells [5]
  autophagic signal higher than control cells: 54%
HT-29 cells [8]
  inhibition at 10 µM: 21%
HCT-116 cells [9]
  IC50: 32.4 ± 2.8 µM
  R (resistance fraction): 3.7 ± 0.9%
HCT-116 cells [6]
  IC50: > 25 µM
  viability at 10 µM: 30 to 45%
HT-29 cells [1]
  IC50: 11.3 ± 0.5 µM
  viability at 10 µM: 35 to 45%

## COc1cc(C)cc(-c2nc(Nc3cc(C(F)(F)F)cc(C(F)(F)F)c3)ncc2-c2ccnc(-c3ccc(Oc4ccccc4)cc3)c2)c1 [Compound 8j]
[2]
  multi-kinase inhibitory effect: 26 ± 0.5%
Purified Src kinase
  Src kinase selectivity index: 2.1
  inhibition at 10 µM: 54.9 ± 1.6%

## COc1cc(C)cc(-c2nc(Nc3cc(C(F)(F)F)cc(C(F)(F)F)c3)ncc2-c2ccnc(-c3ccccc3)c2)c1 [Compound 8a]
[2]
  multi-kinase inhibitory effect: 23 ± 0.4%
Purified Src kinase
  Src kinase selectivity index: 2.4
  inhibition at 10 µM: 54 ± 0.6%

## COc1cc(C)cc(-c2nc(Nc3cc(C(F)(F)F)cc(C(F)(F)F)c3)ncc2-c2ccnc(Cl)c2)c1 [Compound 7]
[2]
  multi-kinase inhibitory effect: 37.4 ± 3.7%
Purified Src kinase
  Src kinase inhibitory activity in words (dose-response): moderate inhibitory activity
  inhibition at 10 µM: 42.3 ± 10.3%
HCT-116 cells [3]
  increase of necrotic cell population: 3.4 folds
HT-29 cells [1]
  IC50: 9.4 ± 0.5 µM
  viability at 10 µM: > 50%
[7]
  viability at 100 µM: > 50%

## COc1cc(C)cc(-c2nc(Nc3cc(C(F)(F)F)cc(C(F)(F)F)c3)ncc2-c2ccnc(-c3ccc(N(c4ccccc4)c4ccccc4)cc3)c2)c1 [Compound 8h]
HCT-116 cells [9]
  viability drop compared to control cells: failed to show any considerable antiproliferative/cytotoxic effects
HT-29 cells [10]
  viability drop compared to control cells: failed to show any considerable antiproliferative/cytotoxic effects
[12]
  viability drop compared to control cells: failed to show any considerable antiproliferative/cytotoxic effects
